This note sets out measurements from PubChem BioAssay AID602403 (The Scripps Research Institute Molecular Screening Center, 2012).

Structures are written as SMILES. Unmarked numbers belong to inactive results. Calls of active or inactive are those of the source.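 How the source made its calls: active means inhibition of the enzyme-probe labelling of at least 50% at one fixed dose; inactive means inhibition below 50%.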

The term inhibition denotes the change of the read-out against control, counted positive when it falls.

Chain of Diacylglycerol lipase-alpha (Mus musculus) (Q6WQJ1 whole entry, looked up): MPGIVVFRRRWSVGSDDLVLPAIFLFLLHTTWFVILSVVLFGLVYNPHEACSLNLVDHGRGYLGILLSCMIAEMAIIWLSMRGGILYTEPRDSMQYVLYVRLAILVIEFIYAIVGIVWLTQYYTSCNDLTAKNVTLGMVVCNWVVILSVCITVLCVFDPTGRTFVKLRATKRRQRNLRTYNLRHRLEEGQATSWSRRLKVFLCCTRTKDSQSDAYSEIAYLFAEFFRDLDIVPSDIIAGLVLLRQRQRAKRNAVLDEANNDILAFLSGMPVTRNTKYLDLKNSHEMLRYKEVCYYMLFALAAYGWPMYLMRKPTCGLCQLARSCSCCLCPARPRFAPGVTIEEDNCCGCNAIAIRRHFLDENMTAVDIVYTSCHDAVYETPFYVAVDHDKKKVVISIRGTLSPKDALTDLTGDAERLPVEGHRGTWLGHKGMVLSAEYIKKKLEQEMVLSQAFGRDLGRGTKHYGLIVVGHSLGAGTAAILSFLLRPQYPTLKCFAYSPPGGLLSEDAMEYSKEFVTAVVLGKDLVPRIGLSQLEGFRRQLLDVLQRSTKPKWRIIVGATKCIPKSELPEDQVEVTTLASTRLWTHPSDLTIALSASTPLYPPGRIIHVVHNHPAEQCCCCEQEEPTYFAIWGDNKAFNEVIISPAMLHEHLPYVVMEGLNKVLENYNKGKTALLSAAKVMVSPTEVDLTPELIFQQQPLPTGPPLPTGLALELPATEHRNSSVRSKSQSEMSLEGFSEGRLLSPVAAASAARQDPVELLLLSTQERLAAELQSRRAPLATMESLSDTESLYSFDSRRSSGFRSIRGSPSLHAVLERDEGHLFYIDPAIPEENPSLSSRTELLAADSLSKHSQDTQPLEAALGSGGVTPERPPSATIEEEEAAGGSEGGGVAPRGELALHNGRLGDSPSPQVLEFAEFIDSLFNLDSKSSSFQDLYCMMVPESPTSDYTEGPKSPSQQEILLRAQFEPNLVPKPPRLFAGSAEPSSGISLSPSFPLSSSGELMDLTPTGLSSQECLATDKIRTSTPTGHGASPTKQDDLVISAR

The test has as its target Diacylglycerol lipase-alpha (Mus musculus) (UniProt Q6WQJ1). Nature of the test: mouse DAGLa inhibition, late-stage follow-up, selectivity assay for DAGLb inhibitor project, biochemical, gel-based competitive ABPP, recombinant, fluorescence (AID 602403). Conditions: HEK293T membrane mouse DAGLa, at 0.4 µM, active compounds read high. In a few lines: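 Material: membrane proteome of 293T HEK cells transiently overexpressing mouse DAGLa / Reagent: fluorescent activity-based probe HT-01 at 1 µM final / Timing: 30 min compound plus 30 min probe, 37 °C / Measured by: in-gel fluorescence after SDS-PAGE / Read-out basis: percent inhibition from band integrated optical density versus DMSO control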
For `COc1ccccc1-c1ccc(-c2cn(C(=O)N3CCCCC3Cc3ccccc3)nn2)cc1` (stereo not drawn), the inhibition was 40%.
Then `O=C(N1CCCCC1Cc1ccccc1)n1cc(-c2ccc(OC(F)(F)F)cc2)nn1` (stereo not drawn), with 50% (active); and `COc1ccc(-c2ccc(-c3cn(C(=O)N4CCCCC4c4ccccc4)nn3)cc2)cc1` (stereo not drawn), with 0%.
